From ChEMBL document CHEMBL1130334, “Effect of plasma protein binding on in vivo activity and brain penetration of glycine/NMDA receptor antagonists” (J Med Chem, 1997)

Legend:
Glutamate NMDA receptor = test: Affinity for the glycine binding site on rat N-methyl-D-aspartate glutamate receptor 1, determined by displacement of the glycine site antagonist [3H]L-689,560 from rat cortical membranes; type: cell membranes, Membrane
Albumin = Albumin (Homo sapiens, UniProt P02768); test: Human serum albumin index was measured by retention time on an HPLC column containing human albumin
Summary of the method: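 HPLC on a column containing human serum albumin. Retention volume of each compound is divided by that of a reference standard and normalized so the standard equals 100.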

Chain of Albumin (P02768 whole entry): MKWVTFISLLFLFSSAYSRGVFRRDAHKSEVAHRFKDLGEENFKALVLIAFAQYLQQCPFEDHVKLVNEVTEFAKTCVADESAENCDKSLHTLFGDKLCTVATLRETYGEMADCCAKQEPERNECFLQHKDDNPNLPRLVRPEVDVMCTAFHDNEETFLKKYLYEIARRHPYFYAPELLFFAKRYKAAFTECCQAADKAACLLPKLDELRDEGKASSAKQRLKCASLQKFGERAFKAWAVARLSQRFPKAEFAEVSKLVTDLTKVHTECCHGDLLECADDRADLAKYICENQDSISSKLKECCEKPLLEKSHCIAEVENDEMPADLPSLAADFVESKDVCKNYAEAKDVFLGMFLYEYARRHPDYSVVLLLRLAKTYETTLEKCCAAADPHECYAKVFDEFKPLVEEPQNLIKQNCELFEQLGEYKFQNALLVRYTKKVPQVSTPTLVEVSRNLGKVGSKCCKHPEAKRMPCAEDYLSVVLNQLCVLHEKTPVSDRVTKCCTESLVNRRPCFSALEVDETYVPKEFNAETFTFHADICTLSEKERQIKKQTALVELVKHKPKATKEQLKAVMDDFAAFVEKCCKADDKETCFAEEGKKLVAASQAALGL

SMILES	IC50 (Glutamate NMDA receptor) [nM]	HSAI (Albumin)
Oc1nc2cc(Cl)ccc2c(O)c1-c1cccc(C#Cc2ccccc2)c1	34.3	577
COCCOCOc1ccc(Cc2cccc(-c3c(O)nc4cc(Cl)ccc4c3O)c2)cc1	3.6	56
O=c1[nH]c2cc(Cl)ccc2c(O)c1-c1cccc(NCc2ccccc2)c1	9.6	76
COc1ccccc1Cc1cccc(-c2c(O)nc3cc(Cl)ccc3c2O)c1	8	118
O=C(OCC#Cc1cccc(O)c1)c1c(O)c2ccc(Cl)cc2[nH]c1=O	–	213
O=C(c1ccc(Br)s1)c1c(O)nc2cc(Cl)ccc2c1O	954	40
Oc1nc2cc(Cl)ccc2c(O)c1-c1cccc(OCC2CC2)c1	37.8	21
O=c1[nH]c2ccccc2c(O)c1-c1ccccc1	7500	2
CCOC(=O)c1c(O)c2ccc([N+](=O)[O-])cc2[nH]c1=O	–	1
CC(=O)c1cc(Cc2cccc(-c3c(O)c4ccc(Cl)cc4[nH]c3=O)c2)ccc1O	42.7	75
Oc1nc2cc(Cl)ccc2c(O)c1-c1ccco1	–	6
Oc1nc2cc(Cl)ccc2c(O)c1-c1cccc(NCc2ccsc2)c1	–	68
O=C(CCc1c(C(=O)O)[nH]c2cc(Cl)cc(Cl)c12)Nc1ccccc1	36.4	142
O=C(c1ccco1)c1c(O)nc2cc(Cl)ccc2c1O	–	3
Cn1cccc1-c1c(O)nc2cc(Cl)ccc2c1O	818	3
O=[N+]([O-])c1cc([N+](=O)[O-])c2nc(O)c(O)nc2c1	–	4
CN(Cc1cccc(-c2c(O)nc3cc(Cl)ccc3c2O)c1)c1ccccc1	11.7	140
O=C(c1ccccc1)c1cccc(-c2c(O)nc3cc(Cl)ccc3c2O)c1	3.6	58
C=CCOC(=O)c1c(O)c2ccc(Cl)cc2[nH]c1=O	–	6
Cc1cccc(-c2c(O)nc3cc(Cl)ccc3c2O)c1	84	14
CNCc1ccc(Cc2cccc(-c3c(O)nc4cc(Cl)ccc4c3O)c2)cc1	124	13

Further lines, results first:

IC50 (Glutamate NMDA receptor) [nM]	HSAI (Albumin)	SMILES
2230	59	O=C(c1c(O)nc2cc(Cl)ccc2c1O)c1csc2ccccc12
1.3	163	Cc1ccccc1Oc1cccc(-c2c(O)nc3cc(Cl)ccc3c2O)c1
3000	45	O=C(OCCc1ccsc1)c1c(O)nc2cc(Cl)ccc2c1O
–	44	O=C(OCCc1cccs1)c1c(O)nc2cc(Cl)ccc2c1O
12.2	118	Oc1nc2cc(Cl)ccc2c(O)c1-c1cccc(OCc2ccccc2)c1
204	10	COc1cccc(-c2c(O)nc3cc(Cl)ccc3c2O)c1
6	571	Oc1nc2cc(Cl)ccc2c(O)c1-c1cccc(C2=CCc3ccccc32)c1
421	8	COc1ccc(-c2c(O)c3ccc(Cl)cc3[nH]c2=O)cc1
1.95	837	CCc1cc(Cl)cc2nc(O)c(-c3cccc(Oc4ccccc4)c3)c(O)c12
391	13	Cc1ccc(-c2c(O)nc3cc(Cl)ccc3c2O)cc1
658	8	Oc1nc2cc(Cl)ccc2c(O)c1-c1ccc(F)cc1
–	322	Oc1nc2cc(Cl)ccc2c(O)c1-c1cccc(-n2ccc3ccccc32)c1
27.9	629	Oc1nc2cc(Cl)ccc2c(O)c1-c1cccc(Cc2cccc3ccccc23)c1
1520	26	O=C(c1ccc(Cl)s1)c1c(O)nc2cc(Cl)ccc2c1O
–	117	Oc1nc2cc(Cl)ccc2c(O)c1-c1cccc(-c2ccccc2)c1
–	57	Cc1cn(-c2c(O)nc3cc(Cl)ccc3c2O)c2ccccc12
7.8	310	Cc1ccc(Oc2cccc(-c3c(O)nc4cc(Cl)ccc4c3O)c2)cc1
–	103	CCc1cc(Cl)cc2nc(O)c(-c3ccccc3)c(O)c12
